According to PMC7814465 (Cell reports, 2020):

B1: TNPO1: nuclear import receptor, recombinant (protein)
chain: MVWDRQTKMEYEWKPDEQGLQQILQLLKESQSPDTTIQRTVQQKLEQLNQYPDFNNYLIFVLTKLKSEDEPTRSLSGLILKNNVKAHFQNFPNGVTDFIKSECLNNIGDSSPLIRATVGILITTIASKGELQNWPDLLPKLCSLLDSEDYNTCEGAFGALQKICEDSAEILDSDVLDRPLNIMIPKFLQFFKHSSPKIRSHAVACVNQFIISRTQALMLHIDSFIENLFALAGDEEPEVRKNVCRALVMLLEVRMDRLLPHMHNIVEYMLQRTQDQDENVALEACEFWLTLAEQPICKDVLVRHLPKLIPVLVNGMKYSDIDIILLKGDVEEDETIPDSEQDIRPRFHRSRTVAQQHDEDGIEEEDDDDDEIDDDDTISDWNLRKCSAAALDVLANVYRDELLPHILPLLKELLFHHEWVVKESGILVLGAIAEGCMQGMIPYLPELIPHLIQCLSDKKALVRSITCWTLSRYAHWVVSQPPDTYLKPLMTELLKRILDSNKRVQEAACSAFATLEEEACTELVPYLAYILDTLVFAFSKYQHKNLLILYDAIGTLADSVGHHLNKPEYIQMLMPPLIQKWNMLKDEDKDLFPLLECLSSVATALQSGFLPYCEPVYQRCVNLVQKTLAQAMLNNAQPDQYEAPDKDFMIVALDLLSGLAEGLGGNIEQLVARSNILTLMYQCMQDKMPEVRQSSFALLGDLTKACFQHVKPCIADFMPILGTNLNPEFISVCNNATWAIGEISIQMGIEMQPYIPMVLHQLVEIINRPNTPKTLLENTAITIGRLGYVCPQEVAPMLQQFIRPWCTSLRNIRDNEEKDSAFRGICTMISVNPSGVIQDFIFFCDAVASWINPKDDLRDMFCKILHGFKNQVGDENWRRFSDQFPLPLKERLAAFYGV
modifications: left off: His6, N-terminal, kept

What was measured:
[1] = test system: TDP-43 (TDP-43-Tev-MBP/MBP-Tev-TDP-43-GFP); test: TDP-43 condensate formation with DPRs, microscopy; format: biochemical; conditions: TMR-labeled DPR, equimolar (1x) or two-fold (2x), 2 μM TDP-43/TDP-43-GFP, Tev cleavage, 200 mM NaCl, pH 7.5
Method in brief: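 Size-exclusion-purified TDP-43-MBP-His (2 μM) was mixed with substoichiometric MBP-TDP-43-GFP-His (1:4–1:5). Condensates were imaged by laser scanning confocal microscopy.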

TNPO1 (His-TNPO1) = test: SDD-AGE oligomer formation, TNPO1; format: biochemical; conditions: 10-fold molar excess: 2 μM importin, 20 μM TMR-DPR, pH 7.5, 200 mM NaCl, 1 h RT
[2] = test system: shuttling reporter (NLS and nuclear export signal); conditions: HeLa cells incubated with peptides; ref Shi et al., 2017; cited from earlier work
Imp7 = test: Pull-down from HeLa cytosol, Imp7; format: binding; conditions: biotinylated peptide, western blot
Method in brief: (§1)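 Biotin-DPR bait (5 μg per 10 μl beads) immobilised overnight with 2 mg/ml ovalbumin. Prey bound in B-buffer with 2 mg/ml BSA, washed without BSA, eluted in 2× SDS loading buffer. Two independent replicates.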

Impα3 (His-Impα3) = test: SDD-AGE oligomer formation, Impα3; format: biochemical, rat; conditions: 10-fold molar excess: 2 μM importin, 20 μM TMR-DPR, pH 7.5, 200 mM NaCl, 1 h RT
GAPDH in HeLa cytosol = test: Sedimentation assay from HeLa cytosol, GAPDH; format: biochemical; conditions: highest GR/PR concentrations
[3] = test system: Impβ (His-S-Impβ, in the absence of Impα); test: Sedimentation assay, Impβ alone; format: biochemical
Method in brief: (§2)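 Protein was 1 µM purified NTR alone, or 500 nM Impα with 500 nM Impβ. Samples were centrifuged 15 min at 21,000 g, 4°C. Equal volumes of supernatant and pellet were analysed by SDS-PAGE with Sypro-Ruby stain or western blot.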

CRM1 = test: Sedimentation assay, CRM1; format: biochemical
Method in brief: as §2

Impα3 = test: Pull-down from HeLa cytosol, Impα3; format: binding; conditions: biotinylated peptide, western blot
Method in brief: as §1

Impb = conditions: FRET sensors and bead Halo assays; ref Hayes et al., 2019; cited from earlier work
Impβ = test: Pull-down from HeLa cytosol, Impβ; format: binding; conditions: biotinylated peptide, western blot
Method in brief: as §1

GST-GR25 / TDP-43 = test: Sedimentation of GST-GR25 with TDP-43 and NTRs; format: biochemical; conditions: equimolar NTR; three independent experiments
Method in brief: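 1 µM TDP-43-MBP-His was Tev-cleaved (20 µg/ml His-Tev, 60 min, 30°C) with or without equimolar GST-tagged DPR and/or NTRs. Samples were centrifuged 15 min at 21,000 g, 4°C. Equal volumes of supernatant and pellet were analysed by anti-GST western blot.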

TDP-43 [4] = test: TDP-43 turbidity assay; format: biochemical; conditions: n = 3
Method in brief: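 TDP-43-MBP-His (Ni-NTA then amylose purified) and TNPO1 were buffer-exchanged into 20 mM HEPES-NaOH pH 7.4, 150 mM NaCl, 1 mM DTT. TDP-43 at 5 µM final was combined with 2 µM DPR peptide (PBS control), 5 µM TNPO1, or both. Phase separation was started with 1 µg/ml Tev protease, and absorbance at 395 nm was followed over 16 h. Values were normalized to TDP-43 plus Tev alone.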

TDP-43 [5] = test: Sedimentation of TDP-43 with GST-GR25 and NTRs; format: biochemical; conditions: GST-GR25, NTR added prior to Tev cleavage; three independent experiments
Method in brief: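 1 µM TDP-43-MBP-His was Tev-cleaved (20 µg/ml His-Tev, 60 min, 30°C) with or without equimolar GST-tagged DPR and/or NTRs, then spun 15 min at 21,000 g, 4°C. Equal supernatant and pellet volumes were analysed by SDS-PAGE with Sypro-Ruby or western blot. Percentage of soluble cleaved TDP-43 is the mean ± SEM of three experiments, compared by one-way ANOVA with Dunnett's test.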

TDP-43 condensates = test: Suppression of phase separation of TDP-43 alone by NTRs; format: biochemical; conditions: equimolar NTR, 5 μM TDP-43, Tev cleavage
Method in brief: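 TDP-43-MBP-His (Ni-NTA then amylose purified) and TNPO1 were buffer-exchanged into 20 mM HEPES-NaOH pH 7.4, 150 mM NaCl, 1 mM DTT. TDP-43 at 5 μM, with or without 5 μM TNPO1, was started with 1 μg/ml Tev protease. Absorbance at 395 nm was read over 16 h and normalised to TDP-43 + Tev alone.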

[6] = test system: GR- or PR-induced TDP-43 condensates; test: Suppression of GR- or PR-induced TDP-43 condensates by NTRs; format: biochemical; conditions: equimolar NTR; TMR-GR25 or TMR-PR25; Tev cleavage
Method in brief: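 SEC-purified TDP-43-MBP-His (2 μM) was mixed with MBP-TDP-43-GFP-His at 1:4–1:5, together with equimolar TMR-labelled DPR, with or without NTRs. Mixing preceded cleavage with 100 μg/ml His-Tev in 50 mM Tris pH 7.5, 200 mM NaCl, 2 mM DTT. Condensates were imaged by laser scanning confocal microscopy.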

TDP-43 in HeLa cytosol = test: Suppression by NTRs of GR-induced precipitation of cytosolic TDP-43; format: biochemical; conditions: equimolar NTR, three independent experiments
Method in brief: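 Cytosol came from digitonin-permeabilised HeLa cells, cleared at 21,000 g. TMR-DPRs were added and the mix held 15 min at 4°C, then spun at 21,000 g for 15 min. Equal volumes of pellet and supernatant were analysed by western blot.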

[7] = 10-fold molar excess of TMR-labeled DPR, n = 3
[8] = extremely high concentrations (up to 40x)

Molecule | TDP-43 condensate formation [1] | oligomer formation of TNPO1 (SDS-resistant) (TNPO1 (His-TNPO1)) | import of shuttling reporter [2] | binding in pull-down (Imp7) | oligomer formation of Impα3 (SDS-resistant) (Impα3 (His-Impα3)) | precipitation of GAPDH from HeLa cytosol (GAPDH in HeLa cytosol) | solubility of Impβ [3, 7] | precipitation of Impβ, titration [3, 8] | solubility of CRM1 (CRM1; [7]) | precipitation of CRM1, titration (CRM1; [8]) | binding in pull-down (Impα3) | direct binding to Impb in vitro (Impb) | binding in pull-down (Impβ) | rescue of GST-GR25 solubility in presence of TDP-43 (GST-GR25 / TDP-43) | effect on GR-mediated promotion of TDP-43 turbidity (TDP-43 [4]; 5 μM TNPO1, 2 μM GR20, 5 μM TDP-43, 395 nm, 16 h) | effect on TDP-43 turbidity increase in absence of GR (TDP-43 [4]; 5 μM TNPO1, 5 μM TDP-43, Tev cleavage, 395 nm) | reversal of poly-GR-enhanced sedimentation of TDP-43 (TDP-43 [5]) | suppression of phase separation of TDP-43 alone (TDP-43 condensates) | suppression of GR- or PR-induced TDP-43 condensates [6] | suppression of GR-induced precipitation of cytosolic TDP-43 (TDP-43 in HeLa cytosol)
poly-PR: arginine-rich dipeptide repeat protein species; in the experiments mostly PR25 | formation of condensates | SDS-resis-tant oligomers | reduced import | bound equally to both poly-GR and poly-PR | SDS-resis-tant oligomers | not precipitated | remained mainly soluble | only partial or no precipitation | remained mainly soluble | only partial or no precipitation | bound equally to both poly-GR and poly-PR | direct binding | bound equally to both poly-GR and poly-PR |  |  |  |  |  |  | 
B1 |  |  |  |  |  |  |  |  |  |  |  |  |  | completely rescued | effectively suppressed | did not affect | efficiently reverted | unable to abolish condensate formation of TDP-43 | suppress the GR- or PR-induced formation of TDP-43 condensates | efficiently suppressed GR-induced precipitation of cytosolic TDP-43
